Assay outcomes as filed in PubChem.
An excerpt weighted towards active compounds, which were near 4.1% of everything screened.
TbMetRS inhib: Trypanosoma brucei MetRS inhibition; purified T. brucei MetRS, ATP depletion, Kinase-Glo luminescence; inhibition, % at 11.9 µM; actives 0.4% (n = 360,000); AID 624268;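 active = inhibition above a per-plate cutoff of the control wells' mean inhibition plus 3 SD, cut at about 5.5% in these data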
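Test system – parasite MetRS enzyme · Reagent – substrates ATP, L-methionine and bulk Escherichia coli tRNA · Doses – 11.9 µM compound single dose, 0.9% DMSO · Times – 15 min enzyme-compound preincubation, 2 h reaction, 10 min detection, 25 °C · Signal – Kinase-Glo luminescence, ATP depletion format · Controls – DMSO-only wells as low control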
TAG inh: reduces triacylglycerol accumulation in H9c2 cells; Nile Red lipid (TAG) fluorescence; cells loaded with 200 µM oleic acid; inhibition, % at 12.5 µM; actives 0.66% (n = 230,000);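 active = pattern-corrected inhibition of lipid staining of at least 50% with the nuclear-stain viability signal not falling by more than 50%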
AHR activator: human AHR activation. activation, % at 5 µM. actives 2.5% (n = 320,000). AID 2796. P35869. AHR-responsive luciferase reporter cells, luminescence; in the data active = activation above about 47%
Target sequence (P35869 whole entry, looked up): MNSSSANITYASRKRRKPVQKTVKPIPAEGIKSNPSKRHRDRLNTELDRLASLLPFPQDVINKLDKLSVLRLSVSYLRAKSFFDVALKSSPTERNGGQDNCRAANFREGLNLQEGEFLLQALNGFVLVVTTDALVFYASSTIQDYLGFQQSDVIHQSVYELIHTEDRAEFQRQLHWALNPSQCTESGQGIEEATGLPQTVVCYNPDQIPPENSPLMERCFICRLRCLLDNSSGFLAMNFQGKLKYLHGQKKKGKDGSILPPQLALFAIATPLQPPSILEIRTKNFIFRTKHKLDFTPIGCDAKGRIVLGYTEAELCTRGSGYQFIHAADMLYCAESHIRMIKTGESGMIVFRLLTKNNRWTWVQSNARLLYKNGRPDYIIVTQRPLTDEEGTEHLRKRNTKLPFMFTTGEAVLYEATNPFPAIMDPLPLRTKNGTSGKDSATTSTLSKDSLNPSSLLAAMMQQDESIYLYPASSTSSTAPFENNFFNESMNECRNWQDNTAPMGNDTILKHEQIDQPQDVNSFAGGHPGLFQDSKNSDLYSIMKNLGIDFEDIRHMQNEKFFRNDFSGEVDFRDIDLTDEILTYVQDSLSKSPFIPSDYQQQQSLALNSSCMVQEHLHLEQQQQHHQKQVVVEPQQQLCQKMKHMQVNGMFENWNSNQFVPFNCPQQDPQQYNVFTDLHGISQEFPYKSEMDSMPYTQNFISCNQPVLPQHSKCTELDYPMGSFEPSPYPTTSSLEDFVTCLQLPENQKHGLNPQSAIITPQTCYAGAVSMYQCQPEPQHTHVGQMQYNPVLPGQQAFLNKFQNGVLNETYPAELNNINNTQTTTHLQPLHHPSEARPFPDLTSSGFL
Efflux pump inh: antifungal efflux pump inhibition, Nile Red retention; S. cerevisiae Candida pump triplex; inhibition, % at 10 µM; actives 0.44% (n = 330,000); AID 485275;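 active = plate passing quality check with inhibition over a set limit, or well fluorescence over plate mean plus 4 SD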;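 also: Nile Red retained in pooled yeast measured as flow cytometry median fluorescence; higher means more Nile Red kept so more efflux inhibition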
SMARCA2 activ: increases SMARCA2 function in MMTV reporter cells; actives 1% (n = 370,000); activation, % at 9.1 µM; MG213 cells, MMTV-luciferase reporter, dexamethasone, overnight; in the data active = activation above about 7.8%
AHR act cf: confirmation of human aryl hydrocarbon receptor activators; shares compounds with AHR activator; human cells, AHR-responsive luciferase reporter, luminescence; activation, % at 9 µM; actives 87% (n = 2,300); AID 2845; in the data active = activation above about 49%;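 also: HepG2 hepatoma cells carrying a DRE-driven firefly luciferase reporter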
PXR act counter: PXR activation, counter-screen for AHR activators | shares compounds with AHR activator | cell-based PXR reporter, luciferase luminescence | activation, % at 11.6 µM | actives 88% (n = 2,300); in the data active = activation above about 11%;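 also: human hepatoma DPX-2 cells expressing full-length human PXR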
Hits are given with their value; 0 = inactive; - = no result given.

SMILES	TbMetRS inhib	TAG inh	AHR activator	Efflux pump inh	SMARCA2 activ	AHR act cf	PXR act counter
CC(C)c1ccc(OC[C@@H](O)CN2CCC(C(O)(c3ccccc3)c3ccccc3)CC2)cc1	-	-	-	-	0	-	-
O=C(N=C1N(Cc2ccccc2)[C@@H](Cc2ccccc2)[C@]2(C=C3CCCCC3n3c(=O)n(-c4ccccc4)c(=O)n32)N1C(=O)OCc1ccccc1)c1ccccc1 (stereo partly specified)	-	-	-	-	0	-	-
Nc1c(Cl)cc(C2=NCCn3c2c2ccccc2[n+]3[O-])cc1Cl	0	0	85	0	0	101	20
CC(=O)CC[C@@H]1CC[C@]2(CCCN(C(=O)c3ccccc3)C2)O1	-	-	-	-	0	-	-
COC(=O)[C@@]12CCCCC3=C1N(CCC3)C(=O)[C@H]2CC(=O)N1CCCC1	-	-	-	-	0	-	-
Cc1ccc(S(=O)(=O)Nc2cccc3ncccc23)cc1	0	0	0	0	0	-	-
CCCc1cn(-c2ccc3c(c2)[C@]2(CC(=O)N(C)C2c2ccccc2)C(=O)N3CC(C)C)nn1 (stereo partly specified)	-	-	-	-	0	-	-
C=CCNC(=S)N/N=C(\C)c1ccc(-n2ccnc2)cc1	0	0	89	0	0	106	19
O=C(Nc1ccc(C(F)(F)F)cc1)c1ccc2nc[nH]c2c1	0	-	106	0	0	98	10
O=C(Nc1ccc(OC(F)(F)F)cc1)c1ccc2nccnc2c1	0	0	86	0	0	81	15
S=C(SCc1cc(Cl)cc2c1OCOC2)N1CCSCC1	-	-	-	-	0	-	-
C/C(=N/NC(=O)c1ccccn1)c1ccc(O)cc1	0	0	0	0	0	-	-
O=C(C1CCCN1S(=O)(=O)c1ccc(Cl)s1)N1CCN(c2ccccc2)CC1 (stereo unspecified)	-	-	-	-	0	-	-
CCC1=NN=C(c2ccc(F)cc2)C(c2c[nH]c3ccccc23)N1O (stereo unspecified)	0	0	87	0	0	78	20
O=c1cc(CSc2nnc3ccccn23)c2c(ccc3ccccc32)o1	0	-	84	0	0	65	29
Cc1ccc(N2CC3=C(C2=O)C(c2ccccc2)NC(=O)N3C)cc1 (stereo unspecified)	0	0	0	0	0	-	-
CN(C(=S)NC(=O)c1ccc(Cl)cc1)C1CCCCC1	0	0	91	0	0	113	94
CCC(=O)N1CCc2cc(Br)c(S(=O)(=O)NCCCN(C)Cc3ccccc3)cc21	-	-	-	-	0	-	-
COc1ccc(Nc2nc(N)nc(CSc3nnc(N)s3)n2)cc1	0	-	112	0	0	110	15
CC1CCN(C(=O)c2cc(-c3ccco3)on2)CC1	0	-	97	0	0	128	31
C/C(=N\NC(=S)NC(C)C)c1ccc(-n2ccnc2)cc1	0	0	122	0	0	77	14
Cc1sc2nc(Cc3ccccc3)[nH]c(=O)c2c1-c1ccccc1	0	-	0	0	0	-	-
Cc1ccc(OCC(=O)NCc2cccs2)c([N+](=O)[O-])n1	0	0	105	0	0	0	12
N/C(=N\c1nc2ccccc2o1)NC(=O)c1ccccc1F	0	0	104	0	0	167	15
COc1ccc(NC(=O)c2c(Cl)nc3ccccn23)cc1	0	0	86	0	0	0	0
SMILES	TbMetRS inhib	TAG inh	AHR activator	Efflux pump inh	SMARCA2 activ	AHR act cf	PXR act counter
COC[C@@H]1CCCN1c1cccc2c1S(=O)(=O)N1CC[C@@H](C1)O2	-	-	-	-	0	-	-
Cc1ccccc1C(=O)Nc1ccc2c(c1)C(=O)NC2=O	0	0	0	0	0	-	-
CC(C)=CCC/C(C)=C/CNCC(=O)N1c2ccccc2[C@]2(c3ccccc3)C[C@@H]3C(=O)N(C/C=C(\C)CCC=C(C)C)CC(=O)N3[C@H]12	-	-	-	-	0	-	-
COC(=O)c1ccccc1NC(=O)Cn1ccnc1	0	0	104	0	0	84	-
COCCCNC(=O)C[C@H]1C[C@@]2(C(=O)OC)C(=C[C@H](C(C)C)O[C@@H]2C2CC2)N(Cc2ccc3c(c2)OCO3)C1=O	-	-	-	-	0	-	-
N#Cc1ccc(C(=O)Nc2cc(S(=O)(=O)Nc3ccc(Cl)cc3)ccc2N2CCCCC2)cc1	0	-	105	0	0	58	119
O=C(/C=C/c1ccc(Cl)cc1Cl)NC(=S)Nc1ccc(CN2CCOCC2)cc1	0	-	105	0	0	0	83
COc1ccc(C(=O)CSc2nnc(-c3ccccn3)n2-c2ccccc2)cc1	-	-	-	-	0	-	-
COc1cc(NC(=O)c2ccccc2)c(OC)cc1NC(=O)CN1CCCCC1	0	0	83	0	0	96	23
[O-][n+]1c2ccccc2c2n1CCN=C2c1ccc(Cl)cc1	0	0	102	0	0	115	12
O=C1N=c2ccc(Br)cc2=C1c1sc(=S)n(NS(=O)(=O)c2ccccc2)c1O	0	0	83	0	0	0	23
Oc1c(C=NCc2ccc(F)cc2)[nH]c2ccc(Br)c(Cl)c12	-	-	81	0	0	86	31
O=C1N(CCCO)CCC12CCC(c1ccccc1)CC2 (stereo unspecified)	-	-	-	-	0	-	-
Cc1cc(C(=O)NCc2ccccc2)no1	0	-	0	0	0	-	-
O=c1[nH]c(/C=C/c2ccccc2OC(F)F)nc2c1cnn2-c1ccccc1	0	-	85	0	0	0	33
CCN(C[C@H]1[C@@H](c2ccc(C3=CCCC3)cc2)[C@H](CO)N1C(=O)c1cccnc1)S(=O)(=O)c1ccccc1[N+](=O)[O-]	-	-	-	-	0	-	-
O=C(Nc1nccs1)c1csc2c1CCCC2	0	0	84	0	0	121	25
CCC(CC)c1nnc(NC(=O)COc2ccc3c(c2)OCO3)s1	0	-	0	0	0	-	-
COc1ccccc1C(=O)NC(=Nc1nc2ccccc2o1)NC(=O)c1ccccc1OC	0	0	107	0	0	133	45
CC(C)c1ccc(NCCC(=O)c2cccs2)cc1	0	0	0	0	0	-	-
COc1cc(/C=C2\CC/C(=C\c3cc(OC)c(OC)c(OC)c3)C2=O)cc(OC)c1OC	0	0	0	0	0	-	-
COc1ccc(C(CNC(=O)c2oc3ccc(Cl)cc3c2C)N2CCCCC2)cc1 (stereo unspecified)	0	-	0	0	0	-	-
COc1cc(/C=C2\SC(=S)N(CC(=O)NC3=NCCS3)C2=O)cc(OC)c1OC	0	-	0	0	0	-	-
NCCCn1c(C(=O)c2ccc(Cl)cc2)c2ccc(C(F)(F)F)cc2[n+]1[O-]	0	0	100	0	0	104	29
COc1cccc(/C=C/c2ccc3cccc(O)c3n2)c1OC	0	-	81	0	0	65	13
COc1ccc(NC(=O)c2ccc3nc[nH]c3c2)cc1	0	-	80	0	0	79	19
O=C(NC(=S)Nc1ccc(CN2CCOCC2)cc1)c1ccc(-c2cccc(Cl)c2)o1	0	0	90	0	0	67	20
COc1ccc(OC)c(S(=O)(=O)NCC2CCN(C(=O)C(=O)c3cccs3)CC2)c1	-	-	-	-	0	-	-
CCCCCCCCN1C(=O)[C@@H](CC(=O)N2CCOCC2)C[C@@]2(C(=O)OC)C1=C[C@H](COCc1ccccc1)O[C@@H]2C	-	-	-	-	0	-	-
O=S1(=O)c2ccc(Br)cc2OC[C@H](Cc2ccccc2)N1Cc1cn(Cc2ccc(Br)cc2)nn1	-	-	-	-	0	-	-
